Assay results: ChEMBL document CHEMBL1143753, “Synthesis and antimicrobial activity of some new thiazolyl thiazolidine-2,4-dione derivatives” (2007)
Converted amounts (≈) assume the structure as drawn.

Key:
Format in all cases: functional
[1] = system: Staphylococcus aureus; test: Antibacterial activity against methicillin-resistant Staphylococcus aureus ATCC 43300 after 24 hrs; conditions: ATCC 43300, 24 h
Outline: (§1)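 Compounds were dissolved in dimethylformamide/propyleneglycol (0.5:9.5) and serially diluted twofold in Mueller–Hinton broth at pH 7.4, from 100 down to 0.78. Inocula came from 24 h broth cultures grown at 37 °C, with a final inoculum of 10⁵ CFU/ml. Tubes were incubated for 24 h at 37 °C alongside inoculated-broth and solvent controls. The MIC was read as the last tube showing no growth.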

[2] = system: Staphylococcus aureus; test: Antibacterial activity against methicillin-resistant Staphylococcus aureus isolate after 24 hrs; outline: as §1
[3] = system: Staphylococcus aureus; test: Antibacterial activity against Staphylococcus aureus ATCC 25923 after 24 hrs; conditions: ATCC 25923, 24 h; outline: as §1
[4] = system: Escherichia coli; test: Antibacterial activity against Escherichia coli ATCC 23556 after 24 hrs; conditions: ATCC 23556, 24 h
Outline: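 Twofold serial broth dilution in Mueller–Hinton broth, pH 7.4; compounds dissolved in dimethylformamide/propyleneglycol (0.5:9.5), diluted in medium from 100 down to 0.78 (100, 50, 25, 12.5, 6.25, 3.12, 1.56, 0.78). Inoculum 10⁵ CFU/ml from 24 h broth cultures. Incubated 24 h at 37 °C; MIC taken as last tube without growth. Inoculated broth-only tubes as controls.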

[5] = system: Candida albicans; test: Antifungal activity against Candida albicans ATCC 10145 after 48 hrs; conditions: ATCC 10145, 48 h
Outline: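 Yeast maintained in Sabouraud dextrose broth, 24 h at 25 °C; testing by twofold serial dilution in Sabouraud dextrose broth, pH 7.4, final inoculum 10⁴ CFU/ml. Compounds in dimethylformamide/propyleneglycol (0.5:9.5), diluted in medium from 100 to 0.78 (100, 50, 25, 12.5, 6.25, 3.12, 1.56, 0.78).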

O=C(CN1C(=O)S/C(=C\c2sc(Cl)nc2Cl)C1=O)c1ccc([N+](=O)[O-])cc1 gave an MIC [1] of 12.5 µg/mL (≈ 28.1 µM), an MIC [2] of 12.5 µg/mL (≈ 28.1 µM) and an MIC [3] of 12.5 µg/mL (≈ 28.1 µM). The MIC [4] was 25 µg/mL (≈ 56.3 µM) and the MIC [5] was 6.25 µg/mL (≈ 14.1 µM).
With O=C(CN1C(=O)S/C(=C\c2sc(Cl)nc2Cl)C1=O)c1ccc(F)cc1 the MIC [1] was 6.25 µg/mL (≈ 15 µM), the MIC [2] was 6.25 µg/mL (≈ 15 µM) and the MIC [3] was 6.25 µg/mL (≈ 15 µM). It also gave an MIC [4] of 6.25 µg/mL (≈ 15 µM) and an MIC [5] of 12.5 µg/mL (≈ 30 µM).
With O=C(CN1C(=O)S/C(=C\c2sc(Cl)nc2Cl)C1=O)c1ccc(Cl)cc1 the MIC [1] was 6.25 µg/mL (≈ 14.4 µM), the MIC [2] was 6.25 µg/mL (≈ 14.4 µM) and the MIC [3] was 6.25 µg/mL (≈ 14.4 µM). It also gave an MIC [4] of 25 µg/mL (≈ 57.6 µM) and an MIC [5] of 6.25 µg/mL (≈ 14.4 µM).
O=C(CN1C(=O)S/C(=C\c2sc(Cl)nc2Cl)C1=O)c1ccc(Br)cc1 gave an MIC [1] of 6.25 µg/mL (≈ 13.1 µM), an MIC [2] of 12.5 µg/mL (≈ 26.1 µM) and an MIC [3] of 12.5 µg/mL (≈ 26.1 µM). The MIC [4] was 6.25 µg/mL (≈ 13.1 µM) and the MIC [5] was 6.25 µg/mL (≈ 13.1 µM).
Work on O=C1S/C(=C\c2sc(Cl)nc2Cl)C(=O)N1Cc1ccc(F)cc1 yielded an MIC [1] of 6.25 µg/mL (≈ 16.1 µM), an MIC [2] of 6.25 µg/mL (≈ 16.1 µM) and an MIC [3] of 6.25 µg/mL (≈ 16.1 µM). It also gave an MIC [4] of 25 µg/mL (≈ 64.2 µM) and an MIC [5] of 12.5 µg/mL (≈ 32.1 µM).
O=C1S/C(=C\c2sc(Cl)nc2Cl)C(=O)N1Cc1ccc(Cl)cc1 was tested, and the MIC [1] was 6.25 µg/mL (≈ 15.4 µM), the MIC [2] was 6.25 µg/mL (≈ 15.4 µM) and the MIC [3] was 6.25 µg/mL (≈ 15.4 µM). It also gave an MIC [4] of 25 µg/mL (≈ 61.6 µM) and an MIC [5] of 6.25 µg/mL (≈ 15.4 µM).
Compound O=C1S/C(=C\c2sc(Cl)nc2Cl)C(=O)N1Cc1ccc(Cl)cc1Cl has an MIC [1] of 12.5 µg/mL (≈ 28.4 µM), an MIC [2] of 12.5 µg/mL (≈ 28.4 µM) and an MIC [3] of 12.5 µg/mL (≈ 28.4 µM). For the same compound, the MIC [4] was 25 µg/mL (≈ 56.8 µM) and the MIC [5] was 6.25 µg/mL (≈ 14.2 µM).
In the case of O=C1S/C(=C\c2sc(Cl)nc2Cl)C(=O)N1Cc1ccc([N+](=O)[O-])cc1, the MIC [1] is reported as 6.25 µg/mL (≈ 15 µM), the MIC [2] is reported as 12.5 µg/mL (≈ 30 µM) and the MIC [3] is reported as 6.25 µg/mL (≈ 15 µM). For the same compound, the MIC [4] was 25 µg/mL (≈ 60.1 µM) and the MIC [5] was 12.5 µg/mL (≈ 30 µM).
With O=C(CN1C(=O)S/C(=C\c2sc(Cl)nc2Cl)C1=O)c1ccc(Cl)cc1Cl the MIC [1] was 12.5 µg/mL (≈ 26.7 µM), the MIC [2] was 12.5 µg/mL (≈ 26.7 µM) and the MIC [3] was 12.5 µg/mL (≈ 26.7 µM). For the same compound, the MIC [4] was 25 µg/mL (≈ 53.4 µM) and the MIC [5] was 12.5 µg/mL (≈ 26.7 µM).
O=C1S/C(=C\c2sc(Cl)nc2Cl)C(=O)N1Cc1ccccc1 gave an MIC [1] of 6.25 µg/mL (≈ 16.8 µM), an MIC [2] of 12.5 µg/mL (≈ 33.7 µM) and an MIC [3] of 12.5 µg/mL (≈ 33.7 µM). The MIC [4] was 25 µg/mL (≈ 67.3 µM) and the MIC [5] was 6.25 µg/mL (≈ 16.8 µM).
For O=C1S/C(=C\c2sc(Cl)nc2Cl)C(=O)N1Cc1ccc(Br)cc1, the MIC [1] was 12.5 µg/mL (≈ 27.8 µM), the MIC [2] was 6.25 µg/mL (≈ 13.9 µM) and the MIC [3] was 6.25 µg/mL (≈ 13.9 µM). The MIC [4] was 25 µg/mL (≈ 55.5 µM) and the MIC [5] was 6.25 µg/mL (≈ 13.9 µM).
O=C(CN1C(=O)S/C(=C\c2sc(Cl)nc2Cl)C1=O)c1ccccc1 showed an MIC [1] of 6.25 µg/mL (≈ 15.7 µM), an MIC [2] of 6.25 µg/mL (≈ 15.7 µM) and an MIC [3] of 6.25 µg/mL (≈ 15.7 µM). For the same compound, the MIC [4] was 25 µg/mL (≈ 62.6 µM) and the MIC [5] was 12.5 µg/mL (≈ 31.3 µM).
O=C(CN1C(=O)S/C(=C/c2sc(Cl)nc2Cl)C1=O)c1ccc(Cl)cc1 showed an MIC [1] of 12.5 µg/mL (≈ 28.8 µM), an MIC [2] of 6.25 µg/mL (≈ 14.4 µM) and an MIC [3] of 12.5 µg/mL (≈ 28.8 µM). It also gave an MIC [4] of 50 µg/mL (≈ 115 µM) and an MIC [5] of 6.25 µg/mL (≈ 14.4 µM).
In the case of O=C(CN1C(=O)S/C(=C/c2sc(Cl)nc2Cl)C1=O)c1ccc(Cl)cc1Cl, the MIC [1] is reported as 12.5 µg/mL (≈ 26.7 µM), the MIC [2] is reported as 12.5 µg/mL (≈ 26.7 µM) and the MIC [3] is reported as 12.5 µg/mL (≈ 26.7 µM). It also gave an MIC [4] of 25 µg/mL (≈ 53.4 µM) and an MIC [5] of 12.5 µg/mL (≈ 26.7 µM).
For CC1(C)S[C@@H]2[C@H](NC(=O)[C@H](N)c3ccccc3)C(=O)N2[C@H]1C(=O)O [AMPICILLIN], the MIC [1] was 1.56 µg/mL (≈ 4.46 µM), the MIC [2] was 1.56 µg/mL (≈ 4.46 µM) and the MIC [3] was 6.25 µg/mL (≈ 17.9 µM). For the same compound, the MIC [4] was 25 µg/mL (≈ 71.5 µM).
Clc1ccc(COC(Cn2ccnc2)c2ccc(Cl)cc2Cl)c(Cl)c1 (stereo unspecified) [MICONAZOLE] was tested, and the MIC [1] was 6.25 µg/mL (≈ 15 µM) and the MIC [5] was 25 µg/mL (≈ 60.1 µM).
